Screening results deposited in PubChem BioAssay by Broad Institute.
SIRT5 block: blocks human SIRT5 desuccinylation of peptide | Purified SirT5, succinyl-peptide AMC, trypsin-coupled fluorescence | 330,000 tested, 1.1% active | inhibition, % at 15 µM; in the data active = inhibition above about 15%
Target sequence (Q9NXA8 whole entry, looked up): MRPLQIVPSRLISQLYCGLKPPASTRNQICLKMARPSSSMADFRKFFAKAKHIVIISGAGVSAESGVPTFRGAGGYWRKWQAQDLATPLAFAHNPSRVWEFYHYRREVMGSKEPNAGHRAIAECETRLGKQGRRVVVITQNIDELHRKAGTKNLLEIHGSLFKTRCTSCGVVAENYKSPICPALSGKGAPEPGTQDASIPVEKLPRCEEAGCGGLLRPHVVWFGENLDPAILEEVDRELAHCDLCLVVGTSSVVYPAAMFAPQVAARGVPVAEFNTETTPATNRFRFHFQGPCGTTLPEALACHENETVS
MLL AF4-AF9 inh: blocks AF4 peptide binding to human AF9; AlphaScreen, biotin-AF4 peptide binding to FLAG-AF9; inhibition, % at 10 µM; 350,000 tested, 0.47% active; AID 651704;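 active = every replicate reaching a set inhibition limit, whatever the replicate mean, cut at about 25% in these data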;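 also: 0% = plate neutral control median and 100% = total signal loss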
FN deposit inh: fibronectin deposition inhibition | inhibition, % at 12.6 µM | 350,000 tested, 0.086% active | AH1F fibroblasts, Alexa488-fibronectin deposition fluorescence, overnight;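 active = mean inhibition across replicates of 30% or more, regardless of how many single replicates reach that level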;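 also: positive control wells lacked labelled fibronectin entirely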
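Schedule: 1 h cell adhesion before compound, then overnight fibronectin incubation; test system: AH1F fibroblast monolayer depositing Alexa488-labelled fibronectin into matrix; quantity: 10000 AH1F cells per well; probe or stimulus: fluorescent fibronectin at 24 nM final; signal: fluorescence, ex 485 nm, em 525 nm; evaluation: percent inhibition as loss of matrix-bound fibronectin fluorescence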
PDI turbidity: PDI (human) enzyme inhibition | 350,000 tested, 0.052% active | inhibition, % at 10 µM | PDI insulin aggregation turbidity, A650, 90 min | AID 588391;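 active = mean inhibition across replicates of 30% or more, whatever share of single replicates reach that level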
ERp5 block: ERp5 (human) disulfide isomerase inhibition | ERp5 insulin aggregation, absorbance 650 nm, 90 min | inhibition, % at 9.99 µM | 350,000 tested, 0.05% active | AID 651711;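 active = mean replicate inhibition above about 25%, with every replicate also reaching it, limit read from the data, passing the limit was not always enough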
An asterisk follows results filed as active; ! = repeats disagree. Hits are enriched below; roughly 1.3% of the tested compounds scored in any of these assays.

`Cn1c(O)c(N=NC(=O)C2COc3ccccc3O2)c2ccccc21` (stereo unspecified) gave SIRT5 block 1, MLL AF4-AF9 inh -92, FN deposit inh -2, PDI turbidity -2 and ERp5 block 1.
Screening COc1cccc(Nc2c(F)c(F)c(F)c(F)c2C(=O)O)c1 returned PDI turbidity 8.
`C=CCn1c(O)c(/C=C2\C=NN=C2c2ccccc2)sc1=S` gave SIRT5 block 18*, MLL AF4-AF9 inh -3, FN deposit inh 4, PDI turbidity -10 and ERp5 block 0.
For c1ccc(COc2cccc(-c3cc4nc(NCCOc5ccccc5)ccn4n3)c2)cc1 the results were MLL AF4-AF9 inh 1, FN deposit inh -1, PDI turbidity 20 and ERp5 block 6.
CC(=O)Nc1cccc(-c2ccnc3c2CC(C(=O)NCc2ccc(F)c(F)c2)O3)c1 (stereo unspecified) was read as SIRT5 block 15*, MLL AF4-AF9 inh 6, FN deposit inh 2, PDI turbidity -3 and ERp5 block -9.
Screening C[C@@H]1CCCCO[C@H](CN(C)C(=O)Nc2ccc(C(F)(F)F)cc2)[C@@H](C)CN([C@@H](C)CO)C(=O)c2cc(NS(=O)(=O)c3ccc(F)cc3)ccc2O1 returned SIRT5 block 18*, MLL AF4-AF9 inh 2, FN deposit inh 4 and ERp5 block 4.
For COc1ccc(S(=O)(=O)N(C)C[C@@H]2OCCCC[C@@H](C)Oc3ccc(NS(=O)(=O)c4ccccc4)cc3C(=O)N([C@H](C)CO)C[C@@H]2C)cc1 the results were SIRT5 block -20, MLL AF4-AF9 inh -1, FN deposit inh 3 and ERp5 block 2.
`C[C@H](CO)N1C[C@H](C)[C@@H](CN(C)Cc2ccc(Oc3ccccc3)cc2)Oc2ccc(NC(=O)C3CC3)cc2C1=O` gave SIRT5 block 18*, MLL AF4-AF9 inh 9 and ERp5 block 3.
COc1cccc(-c2ccc3c(c2)[C@H]2[C@H](CCN2C(=O)c2ccccc2F)[C@H](CO)N3C)c1 was read as SIRT5 block 20*, MLL AF4-AF9 inh 1, FN deposit inh -6 and ERp5 block 0.
CCN(CC)c1ccc(C(NC(=O)C(C)C)c2ccc3cccnc3c2O)cc1 (stereo unspecified) was read as SIRT5 block -4, MLL AF4-AF9 inh 29*, FN deposit inh 16, PDI turbidity -14 and ERp5 block 2.
Screening CN(C)CCNC(=O)c1cccc(-c2cnc3c(NC=O)cc(-c4cccc(F)c4)cn23)c1 returned MLL AF4-AF9 inh 7, FN deposit inh 8, PDI turbidity -6 and ERp5 block -1.
Screening O=S(=O)(O)c1cc(Cl)cc(N=Nc2ccc(O)cc2O)c1O returned SIRT5 block 39*, MLL AF4-AF9 inh 10, FN deposit inh 9, PDI turbidity 3 and ERp5 block -5.
For COc1ccc(N2CCN(C3CCCN(S(=O)(=O)c4ccc(C)cc4C)C3)CC2)cc1 (stereo unspecified) the results were SIRT5 block -6, MLL AF4-AF9 inh 32*, FN deposit inh 2, PDI turbidity -3 and ERp5 block -15.
CC1=C/C(=C(/c2cc(C)c(O)c(Br)c2)c2ccccc2S(=O)(=O)O)C=C(Br)C1=O was read as SIRT5 block 14, MLL AF4-AF9 inh 47*, FN deposit inh -1, PDI turbidity -4 and ERp5 block -3.
For C=CCN1CC(=O)N2Cc3[nH]c4ccccc4c3C[C@H]2C1=O the results were SIRT5 block -6, MLL AF4-AF9 inh -2, FN deposit inh 2, PDI turbidity -3 and ERp5 block 2.
For COc1ccc(OC)c(NC(=O)CSc2ccccc2)c1 the results were FN deposit inh 4 and PDI turbidity -5.
Cc1noc(C)c1S(=O)(=O)Nc1ccc2c(c1)C(=O)N([C@@H](C)CO)C[C@@H](C)[C@H](CN(C)Cc1ccc(C(F)(F)F)cc1)OCCCC[C@H](C)O2 was read as SIRT5 block 9, MLL AF4-AF9 inh -1 and ERp5 block 4.
`CC1(C)CC(=O)C2=C(C1)OC1=C(C(=O)CC(C)(C)C1)C2c1ccc(O)cc1O` gave FN deposit inh 10 and PDI turbidity 77*.
Screening Cn1c(SCc2ccccc2F)nnc1-c1cnccn1 returned FN deposit inh -6 and PDI turbidity -5.
For O=C(/C=C/c1ccc(F)cc1)N1CCCN(C(=O)/C=C/c2ccc(F)cc2)CC1 the results were FN deposit inh -8 and PDI turbidity 1.
`C[C@@H]1CN([C@@H](C)CO)C(=O)c2cc(NS(=O)(=O)c3ccccc3)ccc2O[C@@H](C)CCCCO[C@@H]1CN(C)S(=O)(=O)c1ccc(F)cc1` gave SIRT5 block 22*, MLL AF4-AF9 inh -1 and ERp5 block -2.
For COc1ccc(-c2cnc3c(c2)C(=O)N([C@@H](C)CO)C[C@H](C)[C@@H](CN(C)Cc2ccc(C(=O)O)cc2)O3)cc1 the results were SIRT5 block 21*, MLL AF4-AF9 inh -2 and ERp5 block 4.
`CN1CCCN(c2ccc([N+](=O)[O-])cc2)CC1` gave SIRT5 block 0, MLL AF4-AF9 inh 28*, FN deposit inh 7, PDI turbidity -1 and ERp5 block -2.
C[C@H]1CN([C@@H](C)CO)C(=O)Cc2cc(NS(=O)(=O)c3cccs3)ccc2O[C@@H]1CN(C)Cc1ccc(C(F)(F)F)cc1 was read as SIRT5 block 7, MLL AF4-AF9 inh 1 and ERp5 block 4.
`CCCC(=O)Nc1nc(C)c(-c2csc(Nc3cc(OC)ccc3OC)n2)s1` gave FN deposit inh -6, PDI turbidity -3 and ERp5 block -8.
`COC(=O)N(C)C[C@@H]1OCc2cn(nn2)CCCC(=O)N([C@H](C)CO)C[C@H]1C` gave SIRT5 block 3, MLL AF4-AF9 inh -1, FN deposit inh 13 and ERp5 block 0.
`C/C(=N\Nc1ccc(C(=O)O)cc1)c1ccc(Br)cc1` gave SIRT5 block 21*, MLL AF4-AF9 inh -3, FN deposit inh -5, PDI turbidity -2 and ERp5 block 2.
For COc1ccc(C=O)c2[nH]c3c(Cl)ncnc3c12 the results were SIRT5 block 17*, MLL AF4-AF9 inh -3, FN deposit inh 5, PDI turbidity 2 and ERp5 block 1.
For O=C(O)CC1S/C(=N/N=C/C=C/c2ccccc2)NC1=O (stereo unspecified) the results were SIRT5 block 12, MLL AF4-AF9 inh -5, FN deposit inh 1, PDI turbidity 6 and ERp5 block -7.
For C[C@H](CO)N1C[C@H](C)[C@@H](CN(C)S(=O)(=O)c2ccc(F)cc2)OCCCC[C@H](C)Oc2ccc(NC(=O)Nc3ccc4c(c3)OCO4)cc2C1=O the results were SIRT5 block 9, MLL AF4-AF9 inh 0, FN deposit inh -12 and ERp5 block 2.
Screening C[C@H](CO)N1C[C@H](C)[C@@H](CN(C)Cc2ccc(Oc3ccccc3)cc2)Oc2c(NC(=O)c3ccncc3)cccc2C1=O returned SIRT5 block 6, MLL AF4-AF9 inh 25*!, FN deposit inh 7, PDI turbidity 2 and ERp5 block 0.
